Measurements taken from ChEMBL document CHEMBL1671684, “In vitro resistance profile of the hepatitis C virus NS3/4A protease inhibitor TMC435” (Antimicrob Agents Chemother, 2010).

Tests used:
Hepatitis C virus [1] = experiment: Ratio of EC50 for Hepatitis C virus subtype 1b expressing NS3 F43I mutant to EC50 for Hepatitis C virus subtype 1b expressing WT NS3 infected in HuH7 cells after 48 hrs by luciferase reporter assay; format: functional, Hepacivirus hominis, genotype 1b, Huh-7
Method in brief: (§1)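 Transient replicon assay: site-directed single or multiple NS3 mutations engineered into genotype 1b (con1, clone ET) subgenomic bicistronic replicon with luciferase reporter and adaptive mutations E1202G, T1280I, K1846T. Huh7-lunet cells electroporated with 10 μg wild-type or mutant replicon RNA, seeded 4,000 cells/well with nine-point inhibitor dilution; 48 h, 37°C, 5% CO2; luminescence read-out. EC50 as median of individual experiments; fold change versus parental replicon EC50.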

Hepatitis C virus [2] = experiment: Antiviral activity against Hepatitis C virus subtype 1b expressing NS3 A156T mutant infected in HuH7 cells after 48 hrs by luciferase reporter assay; format: functional, organism-based, Hepacivirus hominis; details: genotype 1b, Huh-7, 48 h
Method in brief: (§2)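 Genotype 1b con1 subgenomic bicistronic replicon (clone ET) with luciferase reporter and adaptive mutations E1202G, T1280I, K1846T, carrying site-directed NS3 single or double mutations. 10 μg wild-type or mutant replicon RNA electroporated into Huh7-lunet cells, seeded 4,000 cells/well over a nine-point inhibitor dilution series, 48 h at 37°C, 5% CO2, then luminescence read. EC50 taken as median of individual experiments; fold change relative to parental replicon EC50.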

Hepatitis C virus [3] = experiment: Antiviral activity against Hepatitis C virus subtype 1b expressing NS3 F43S mutant infected in HuH7 cells after 48 hrs by luciferase reporter assay; format: functional, organism-based, Hepacivirus hominis; details: genotype 1b, Huh-7, 48 h; method in brief: as §2
Hepatitis C virus [4] = experiment: Ratio of EC50 for Hepatitis C virus subtype 1b expressing NS3 D168A mutant to EC50 for Hepatitis C virus subtype 1b expressing WT NS3 infected in HuH7 cells after 48 hrs by luciferase reporter assay; format: functional, Hepacivirus hominis, genotype 1b, Huh-7; method in brief: as §2
Hepatitis C virus [5] = experiment: Ratio of EC50 for Hepatitis C virus subtype 1b expressing NS3 D168Y mutant to EC50 for Hepatitis C virus subtype 1b expressing WT NS3 infected in HuH7 cells after 48 hrs by luciferase reporter assay; format: functional, Hepacivirus hominis, genotype 1b, Huh-7; method in brief: as §1
Hepatitis C virus [6] = experiment: Antiviral activity against Hepatitis C virus subtype 1b expressing NS3 Q80R mutant infected in HuH7 cells after 48 hrs by luciferase reporter assay; format: functional, organism-based, Hepacivirus hominis; details: genotype 1b, Huh-7, 48 h; method in brief: as §2
Hepatitis C virus [7] = experiment: Antiviral activity against Hepatitis C virus subtype 1b expressing NS3 R155G mutant infected in HuH7 cells after 48 hrs by luciferase reporter assay; format: functional, organism-based, Hepacivirus hominis; details: genotype 1b, Huh-7, 48 h; method in brief: as §2
Hepatitis C virus [8] = experiment: Ratio of EC50 for Hepatitis C virus subtype 1b expressing NS3 F43S and Q80R mutant to EC50 for Hepatitis C virus subtype 1b expressing WT NS3 infected in HuH7 cells after 48 hrs by luciferase reporter assay; format: functional, Hepacivirus hominis, genotype 1b, Huh-7; method in brief: as §1
Hepatitis C virus [9] = experiment: Ratio of EC50 for Hepatitis C virus subtype 1b expressing NS3 R155K mutant to EC50 for Hepatitis C virus subtype 1b expressing WT NS3 infected in HuH7 cells after 48 hrs by luciferase reporter assay; format: functional, Hepacivirus hominis, genotype 1b, Huh-7; method in brief: as §1
Hepatitis C virus [10] = experiment: Ratio of EC50 for Hepatitis C virus subtype 1b expressing NS3 A156T mutant to EC50 for Hepatitis C virus subtype 1b expressing WT NS3 infected in HuH7 cells after 48 hrs by luciferase reporter assay; format: functional, Hepacivirus hominis, genotype 1b, Huh-7; method in brief: as §2
Hepatitis C virus [11] = experiment: Antiviral activity against Hepatitis C virus subtype 1b expressing NS3 V36A mutant infected in HuH7 cells after 48 hrs by luciferase reporter assay; format: functional, organism-based, Hepacivirus hominis; details: genotype 1b, Huh-7, 48 h; method in brief: as §2
Hepatitis C virus [12] = experiment: Ratio of EC50 for Hepatitis C virus subtype 1b expressing NS3 D168H mutant to EC50 for Hepatitis C virus subtype 1b expressing WT NS3 infected in HuH7 cells after 48 hrs by luciferase reporter assay; format: functional, Hepacivirus hominis, genotype 1b, Huh-7; method in brief: as §1
Hepatitis C virus [13] = experiment: Ratio of EC50 for Hepatitis C virus subtype 1b expressing NS3 D168T mutant to EC50 for Hepatitis C virus subtype 1b expressing WT NS3 infected in HuH7 cells after 48 hrs by luciferase reporter assay; format: functional, Hepacivirus hominis, genotype 1b, Huh-7; method in brief: as §1
Hepatitis C virus [14] = experiment: Antiviral activity against Hepatitis C virus subtype 1b expressing NS3 D168H mutant infected in HuH7 cells after 48 hrs by luciferase reporter assay; format: functional, organism-based, Hepacivirus hominis; details: genotype 1b, Huh-7, 48 h; method in brief: as §2
Hepatitis C virus [15] = experiment: Ratio of EC50 for Hepatitis C virus subtype 1b expressing NS3 Q80R and D168A mutant to EC50 for Hepatitis C virus subtype 1b expressing WT NS3 infected in HuH7 cells after 48 hrs by luciferase reporter assay; format: functional, Hepacivirus hominis, genotype 1b, Huh-7; method in brief: as §1
Hepatitis C virus [16] = experiment: Ratio of EC50 for Hepatitis C virus subtype 1b expressing NS3 F43V mutant to EC50 for Hepatitis C virus subtype 1b expressing WT NS3 infected in HuH7 cells after 48 hrs by luciferase reporter assay; format: functional, Hepacivirus hominis, genotype 1b, Huh-7; method in brief: as §1
Hepatitis C virus [17] = experiment: Antiviral activity against Hepatitis C virus subtype 1b expressing NS3 A156S mutant infected in HuH7 cells after 48 hrs by luciferase reporter assay; format: functional, organism-based, Hepacivirus hominis; details: genotype 1b, Huh-7, 48 h; method in brief: as §2
Hepatitis C virus [18] = experiment: Antiviral activity against Hepatitis C virus subtype 1b expressing NS3 Q80G mutant infected in HuH7 cells after 48 hrs by luciferase reporter assay; format: functional, organism-based, Hepacivirus hominis; details: genotype 1b, Huh-7, 48 h; method in brief: as §2
Hepatitis C virus [19] = experiment: Ratio of EC50 for Hepatitis C virus subtype 1b expressing NS3 V36L mutant to EC50 for Hepatitis C virus subtype 1b expressing WT NS3 infected in HuH7 cells after 48 hrs by luciferase reporter assay; format: functional, Hepacivirus hominis, genotype 1b, Huh-7; method in brief: as §1
Hepatitis C virus [20] = experiment: Antiviral activity against Hepatitis C virus subtype 1b expressing NS3 D168T mutant infected in HuH7 cells after 48 hrs by luciferase reporter assay; format: functional, organism-based, Hepacivirus hominis; details: genotype 1b, Huh-7, 48 h; method in brief: as §2
Hepatitis C virus [21] = experiment: Antiviral activity against Hepatitis C virus subtype 1b expressing NS3 D168A mutant infected in HuH7 cells after 48 hrs by luciferase reporter assay; format: functional, organism-based, Hepacivirus hominis; details: genotype 1b, Huh-7, 48 h; method in brief: as §2
Hepatitis C virus [22] = experiment: Antiviral activity against Hepatitis C virus subtype 1b expressing NS3 V36L mutant infected in HuH7 cells after 48 hrs by luciferase reporter assay; format: functional, organism-based, Hepacivirus hominis; details: genotype 1b, Huh-7, 48 h; method in brief: as §2
Hepatitis C virus [23] = experiment: Ratio of EC50 for Hepatitis C virus subtype 1b expressing NS3 R155G mutant to EC50 for Hepatitis C virus subtype 1b expressing WT NS3 infected in HuH7 cells after 48 hrs by luciferase reporter assay; format: functional, Hepacivirus hominis, genotype 1b, Huh-7; method in brief: as §1
Hepatitis C virus [24] = experiment: Ratio of EC50 for Hepatitis C virus subtype 1b expressing NS3 D168E mutant to EC50 for Hepatitis C virus subtype 1b expressing WT NS3 infected in HuH7 cells after 48 hrs by luciferase reporter assay; format: functional, Hepacivirus hominis, genotype 1b, Huh-7; method in brief: as §1
Hepatitis C virus [25] = experiment: Antiviral activity against Hepatitis C virus subtype 1b expressing NS3 R109K mutant infected in HuH7 cells after 48 hrs by luciferase reporter assay; format: functional, organism-based, Hepacivirus hominis; details: genotype 1b, Huh-7, 48 h; method in brief: as §2
Hepatitis C virus [26] = experiment: Antiviral activity against Hepatitis C virus subtype 1b expressing NS3 R155I mutant infected in HuH7 cells after 48 hrs by luciferase reporter assay; format: functional, organism-based, Hepacivirus hominis; details: genotype 1b, Huh-7, 48 h; method in brief: as §2
Hepatitis C virus [27] = experiment: Ratio of EC50 for Hepatitis C virus subtype 1b expressing NS3 T54S mutant to EC50 for Hepatitis C virus subtype 1b expressing WT NS3 infected in HuH7 cells after 48 hrs by luciferase reporter assay; format: functional, Hepacivirus hominis, genotype 1b, Huh-7; method in brief: as §1
Hepatitis C virus [28] = experiment: Ratio of EC50 for Hepatitis C virus subtype 1b expressing NS3 Q80L mutant to EC50 for Hepatitis C virus subtype 1b expressing WT NS3 infected in HuH7 cells after 48 hrs by luciferase reporter assay; format: functional, Hepacivirus hominis, genotype 1b, Huh-7; method in brief: as §1
Hepatitis C virus [29] = experiment: Antiviral activity against Hepatitis C virus subtype 1b expressing NS3 S138T mutant infected in HuH7 cells after 48 hrs by luciferase reporter assay; format: functional, organism-based, Hepacivirus hominis; details: genotype 1b, Huh-7, 48 h; method in brief: as §2
Hepatitis C virus [30] = experiment: Antiviral activity against Hepatitis C virus subtype 1b expressing NS3 D168Y mutant infected in HuH7 cells after 48 hrs by luciferase reporter assay; format: functional, organism-based, Hepacivirus hominis; details: genotype 1b, Huh-7, 48 h; method in brief: as §2
Hepatitis C virus [31] = experiment: Ratio of EC50 for Hepatitis C virus subtype 1b expressing NS3 R109K mutant to EC50 for Hepatitis C virus subtype 1b expressing WT NS3 infected in HuH7 cells after 48 hrs by luciferase reporter assay; format: functional, Hepacivirus hominis, genotype 1b, Huh-7; method in brief: as §1

Structure (SMILES)	EC50 (Hepatitis C virus [2])	EC50 (Hepatitis C virus [3])	Ratio EC50 (Hepatitis C virus [4])	Ratio EC50 (Hepatitis C virus [5])	EC50 (Hepatitis C virus [6])	EC50 (Hepatitis C virus [7])	Ratio EC50 (Hepatitis C virus [9])	Ratio EC50 (Hepatitis C virus [10])	Ratio EC50 (Hepatitis C virus [12])	Ratio EC50 (Hepatitis C virus [13])	EC50 (Hepatitis C virus [14])	EC50 (Hepatitis C virus [17])	EC50 (Hepatitis C virus [18])	Ratio EC50 (Hepatitis C virus [19])	EC50 (Hepatitis C virus [20])	EC50 (Hepatitis C virus [21])	EC50 (Hepatitis C virus [22])	Ratio EC50 (Hepatitis C virus [23])	Ratio EC50 (Hepatitis C virus [24])	EC50 (Hepatitis C virus [25])	also measured
COc1ccc2c(O[C@@H]3C[C@H]4C(=O)N[C@]5(C(=O)NS(=O)(=O)C6CC6)C[C@H]5/C=C\CCCCN(C)C(=O)[C@@H]4C3)cc(-c3nc(C(C)C)cs3)nc2c1C [SIMEPREVIR]	377 nM	83 nM	594	666	49 nM	350 nM	30	44	368	308	5660 nM	3 nM	22 nM	1.7	4090 nM	6360 nM	18 nM	20	40	11 nM	Ratio EC50 (Hepatitis C virus [1]): 89; Ratio EC50 (Hepatitis C virus [8]): 286; EC50 (Hepatitis C virus [11]): 34 nM; Ratio EC50 (Hepatitis C virus [15]): 2655; Ratio EC50 (Hepatitis C virus [16]): 99; EC50 (Hepatitis C virus [26]): 6.6 nM; Ratio EC50 (Hepatitis C virus [27]): 1.2; Ratio EC50 (Hepatitis C virus [28]): 2.1; EC50 (Hepatitis C virus [29]): 77 nM; EC50 (Hepatitis C virus [30]): 6240 nM; Ratio EC50 (Hepatitis C virus [31]): 0.7
CCC[C@H](NC(=O)[C@@H]1[C@H]2CCC[C@H]2CN1C(=O)[C@@H](NC(=O)[C@@H](NC(=O)c1cnccn1)C1CCCCC1)C(C)(C)C)C(=O)C(=O)NC1CC1 [TELAPREVIR]	20300 nM	749 nM	0.4	1.2	216 nM	9630 nM	10	105	0.7	1	102 nM	3110 nM	202 nM	3.1	181 nM	46 nM	300 nM	20	0.6	66 nM	EC50 (Hepatitis C virus [30]): 187 nM; Ratio EC50 (Hepatitis C virus [31]): 0.8
